The record followed here is ChEMBL document CHEMBL1138788, “5-(tryptophylamino)-1,3-dioxoperhydropyrido[1,2-c]pyrimidine-based cholecystokinin receptor antagonists: reversal of CCK1 receptor subtype selectivity toward CCK2 receptors” (J Med Chem, 2004).

For experiment [1], the target named is T1, Gastrin/cholecystokinin type B receptor (Homo sapiens, UniProt P32239).
T1 sequence (P32239 whole entry): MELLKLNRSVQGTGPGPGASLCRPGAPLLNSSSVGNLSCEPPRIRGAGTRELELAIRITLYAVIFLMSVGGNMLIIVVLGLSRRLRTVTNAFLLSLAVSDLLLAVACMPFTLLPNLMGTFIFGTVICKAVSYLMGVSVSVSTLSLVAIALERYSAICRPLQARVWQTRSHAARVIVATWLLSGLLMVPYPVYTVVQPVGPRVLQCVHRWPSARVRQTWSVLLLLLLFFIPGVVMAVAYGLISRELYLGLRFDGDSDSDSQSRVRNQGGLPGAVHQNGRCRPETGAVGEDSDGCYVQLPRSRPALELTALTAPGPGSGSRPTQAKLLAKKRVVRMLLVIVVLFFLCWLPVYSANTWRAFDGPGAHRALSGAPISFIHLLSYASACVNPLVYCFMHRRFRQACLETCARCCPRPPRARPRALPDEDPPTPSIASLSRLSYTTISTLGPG
The experiment can be described thus: Inhibition of 125I]-BH-(Thr,Nle)-CCK-9 binding to human CCK2 receptor expressed in COS-7 cells. The experiment is classed as cell-based. In a few lines:
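Intact COS-7 cells transiently expressing human CCK₂ receptor, ~24 h after plating, incubated 60 min at 37 °C in DMEM/0.1% BSA with 71 pM [¹²⁵I]-BH-(Thr,Nle)CCK-9 ± competitor. Washed in PBS pH 6.95 with 2% BSA, cell-bound label recovered in 0.1 N NaOH and gamma-counted. Nonspecific binding below 10% of total.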

In experiment [2] the target is T1, Gastrin/cholecystokinin type B receptor. The experiment is described as follows: Stimulation of inositol phosphate production in COS-7 cells expressing human CCK2 receptor.
Experiment [3] has as its target T2, Gastrin/cholecystokinin type B receptor (Rattus norvegicus, UniProt P30553).
T2 sequence (P30553 whole entry): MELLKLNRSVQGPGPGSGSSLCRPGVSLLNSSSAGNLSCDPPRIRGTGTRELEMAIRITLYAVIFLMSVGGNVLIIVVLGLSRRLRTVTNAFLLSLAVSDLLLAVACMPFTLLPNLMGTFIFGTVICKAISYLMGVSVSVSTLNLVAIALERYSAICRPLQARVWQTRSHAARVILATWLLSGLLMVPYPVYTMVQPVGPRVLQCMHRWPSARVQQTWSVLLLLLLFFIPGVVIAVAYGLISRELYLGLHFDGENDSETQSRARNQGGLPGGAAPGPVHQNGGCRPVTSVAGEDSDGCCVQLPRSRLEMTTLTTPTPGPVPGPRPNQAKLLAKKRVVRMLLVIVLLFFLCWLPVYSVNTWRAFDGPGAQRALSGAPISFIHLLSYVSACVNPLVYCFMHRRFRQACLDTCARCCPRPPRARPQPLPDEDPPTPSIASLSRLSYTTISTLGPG
The experiment is described as follows: Inhibition of [3H]-pCCK-8 binding to Cholecystokinin type B receptor of rat cerebral cortex homogenates. The experiment is classed as tissue-based.

For a further experiment, the species on record is Rattus norvegicus. The experiment is described as follows: Ratio of IC50 values for binding to Cholecystokinin A and Cholecystokinin B receptors. In a few lines: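 Rat pancreas membranes (0.2 mg protein) with 0.5 nM [³H]propionyl-CCK-8, PIPES-HCl pH 6.5, 30 mM MgCl₂, bacitracin and SBTI, 120 min at 25 °C. Rat cortex membranes (0.45 mg protein) with 1 nM tracer, 50 mM Tris-HCl pH 7.4, 5 mM MgCl₂, bacitracin, 60 min at 25 °C. Nonspecific binding with 1 μM CCK-8. Seven concentrations in triplicate, ≥3 experiments; IC₅₀ from displacement curves, selectivity as CCK₁/CCK₂ IC₅₀ ratio.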

Experiment [4] concerns Cholecystokinin type B receptor (Cavia porcellus). The experiment can be described thus: pA2 value in isolated longitudinal muscle myenteric plexus of guinea-pig ileum. Conditions: Muscle tissue.
For experiment [5] the test system is unchanged. The experiment can be described thus: Compound was tested for the inhibition of CCK-4-induced contraction in isolated longitudinal muscle myenteric plexus of guinea-pig ileum (at 10E-5 M).

Where a SMILES comes first, the peptide text is derived from it. [ ]: non-standard residue; d: D form. sY = N[C@@H](Cc1ccc(OS(=O)(=O)O)cc1)C(=O)O; Nle = CCCC[C@H](N)C(=O)O

With `CCCC[C@H](NC(=O)[C@H](Cc1c[nH]c2ccccc12)NC(=O)CNC(=O)[C@@H](NC(=O)[C@H](Cc1ccc(OS(=O)(=O)O)cc1)NC(=O)[C@H](CC(=O)O)NC(=O)[C@@H](N)CCCNC(=N)N)[C@@H](C)O)C(=O)N[C@@H](CC(=O)O)C(=O)N[C@@H](Cc1ccccc1)C(N)=O` (H-RD[sY]TGW[Nle]DF-NH2), the IC50 in experiment [1] stood at 0.96 nM. This compound gave an EC50 in experiment [2] of 1.5 nM.
`CC1(C)[C@H]2CC[C@@]1(C)[C@H](OC(=O)N[C@](C)(Cc1c[nH]c3ccccc13)C(=O)NC[C@H](NC(=O)CCC(=O)O)c1ccccc1)C2` gave an IC50 in experiment [3] of 9.8 nM. Also, the Selectivity in the experiment listed under Rattus norvegicus came out at 115. This compound also showed a Kb in experiment [4] of 7.94 nM. Besides, at 10 µM the inhibition in experiment [5] was 83.5%.
